Results collected from several papers.
Protocols differ between the studies behind these lines.
PPARA: Peroxisome proliferator-activated receptor alpha (PPARA, Homo sapiens, UniProt Q07869)
CASP1: Caspase-1 (CASP1, Homo sapiens, UniProt P29466)
ADRA1B: Alpha-1B adrenergic receptor (ADRA1B, Homo sapiens, UniProt P35368)

| SMILES | target | test | setting | Ki [nM] |
| --- | --- | --- | --- | --- |
| CSC[C@H]1CN(Cc2c[nH]c3c(N)ncnc23)C[C@@H]1O | 5'-methylthioadenosine/S-adenosylhomocysteine nucleosidase (Staphylococcus aureus, UniProt Q5HFG2) | enzyme activity, inhibitor |  | 7.8 |
| O=S(=O)(Nc1ccc[nH]c1=S)c1cccs1 | Insulin-degrading enzyme (IDE, Homo sapiens, UniProt P14735) | enzyme activity, inhibitor, fluorescence |  | 77000 |
| O=C(Nc1ccc(Oc2ncccn2)cc1C(=O)O)c1ccc(Cl)cc1Cl | PPARA | ligand displacement, TR-FRET |  | 4420 |
| O=c1c(O)c(-c2cc(O)c(O)c(O)c2)oc2cc(O)cc(O)c12 | CASP1 | enzyme activity, inhibitor, fluorescence |  | 14300 |
| O=C(O)c1c(Sc2ccccc2)c2cc(Cl)ccc2n1Cc1ccc(Cl)cc1 | PPARA | ligand displacement, TR-FRET |  | 19700 |
| CC[C@H](C)[C@H](NC(=O)[C@H](CCCNC(=N)N)NC(=O)[C@H](CCCNC(=N)N)NC(=O)[C@H](CC(C)C)NC(=O)CNC(=O)[C@H](CCC(N)=O)NC(=O)[C@H](C)NC(=O)[C@@H](NC(=O)[C@H](Cc1c[nH]c2ccccc12)NC(=O)[C@@H](NC(=O)[C@H](CCC(=O)O)NC(=O)[C@@H]1CCCN1C(=O)[C@H](CCCNC(=N)N)NC(C)=O)[C@@H](C)CC)[C@@H](C)CC)C(=O)NCC(=O)N[C@@H](CC(=O)O)C(=O)N[C@H](C(=O)N[C@@H](Cc1c[nH]c2ccccc12)C(=O)N[C@@H](CC(N)=O)C(=O)N[C@@H](C)C(=O)N[C@@H](Cc1ccc(O)cc1)C(=O)N[C@@H](Cc1ccc(O)cc1)C(=O)N[C@@H](C)C(=O)N[C@@H](CCCNC(=N)N)C(N)=O)[C@@H](C)O | Bcl-2-related protein A1 (Homo sapiens, UniProt Q16548) | ligand displacement, FP | pH 7.8 | 8 |
| CC(=O)N[C@@H](CCCNC(=N)N)C(=O)NCC(=O)NCC(=O)N1CCC[C@H]1B(O)O | Prolyl endopeptidase (PREP, Homo sapiens, UniProt P48147) | enzyme activity, inhibitor, fluorescence |  | 1.6 |
| CC(=O)N[C@@H](CC(C)C)C(=O)N[C@@H](CC(C)C)C(=O)N[C@@H](CCCN=C(N)N)C(=O)N[C@H](C(=O)N[C@@H](CCCCN)C(=O)N[C@@H](CCCN=C(N)N)C(N)=O)C(C)C | Neuroendocrine convertase 2 (Homo sapiens, UniProt P16519) | enzyme activity, inhibitor |  | 1600 |
| O=C1c2ccccc2CCN1CCCCN1CCN(c2ccccn2)CC1 | ADRA1B | ligand displacement, radioligand |  | 1380 |
| NCCCCC(c1ccccc1)(c1ccccc1)c1ccccc1 | Kinesin-like protein KIF11 (KIF11, Homo sapiens, UniProt P52732) | ATPase activity, inhibitor |  | 1670 |
| O=c1c(O)c(-c2ccc(O)c(O)c2)oc2cc(O)cc(O)c12 | CASP1 | enzyme activity, inhibitor, fluorescence |  | > 300000 |
| CCCC[C@H](NC(=O)C1CN(C)C1)c1ncc(-c2cc3ccccc3nc2OC)[nH]1 | Histone deacetylase 3 (HDAC3, Homo sapiens, UniProt O15379) | enzyme activity, inhibitor |  | 273 |
| COc1ccc2c(c1)C(=O)N(CCN1CCN(c3ccccc3OC)CC1)C2 | ADRA1B | ligand displacement, radioligand |  | 38.7 |
